Assay results published in ChEMBL document CHEMBL1123434, “Thiazole-4-carboxamide adenine dinucleotide (TAD). Analogues stable to phosphodiesterase hydrolysis” (J Med Chem, 1986).

How the values were obtained:
P388 [1] = experiment: The influence (5 uM) on Guanine nucleotide pools of Natural P388 sensitive cell lines measured as conc. of GTP; format: functional, Mus musculus
In short: (§1)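 Log-phase P388/S (parental) or P388/R cells (TR-resistant, selected to grow in 1 mM TR) exposed 18 h to the stated concentration. Cells then washed in cold saline, extracted with cold 10% TCA and neutralized with tri-n-octylamine/freon. GMP, GDP and GTP quantified by SAX HPLC: 0.03 M ammonium phosphate pH 3.5, then gradient to 0.6 M, pH 3.8. Values as nmol/10^6 cells.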

P388 [2] = experiment: The influence (5 uM) on Guanine nucleotide pools of Natural P388 sensitive cell lines measured as conc. of GDP; format: functional, Mus musculus; in short: as §1
P388 [3] = experiment: The influence (2.5 uM) on Guanine nucleotide pools of Natural P388 sensitive cell lines measured as conc. of GDP; format: functional, Mus musculus; in short: as §1
P388 [4] = experiment: The influence (5000 uM) on Guanine nucleotide pools of Natural P388 resistant cell lines measured as conc. of GMP; format: functional, Mus musculus; in short: as §1
P388 [5] = experiment: The influence (2.5 uM) on Guanine nucleotide pools of Natural P388 resistant cell lines measured as conc. of GTP; format: functional, Mus musculus; in short: as §1
P388 [6] = experiment: The influence (2.5 uM) on Guanine nucleotide pools of Natural P388 sensitive cell lines measured as conc. of GTP; format: functional, Mus musculus; in short: as §1
P388 [7] = experiment: The influence (2.5 uM) on Guanine nucleotide pools of Natural P388 resistant cell lines measured as conc. of GMP; format: functional, Mus musculus; in short: as §1
P388 [8] = experiment: The influence (2.5 uM) on Guanine nucleotide pools of Natural P388 sensitive cell lines measured as conc. of GMP; format: functional, Mus musculus; in short: as §1
P388 [9] = experiment: The influence (2.5 uM) on Guanine nucleotide pools of Natural P388 resistant cell lines measured as conc. of GDP; format: functional, Mus musculus; in short: as §1
P388 [10] = experiment: The influence (5 uM) on Guanine nucleotide pools of Natural P388 sensitive cell lines measured as conc. of GMP; format: functional, Mus musculus; in short: as §1
P388 [11] = experiment: The influence (5000 uM) on Guanine nucleotide pools of Natural P388 resistant cell lines measured as conc. of GDP; format: functional, Mus musculus; in short: as §1
P388 [12] = experiment: The influence (5000 uM) on Guanine nucleotide pools of Natural P388 resistant cell lines measured as conc. of GTP; format: functional, Mus musculus; in short: as §1
[13] = biological target: Inosine-5'-monophosphate dehydrogenase 2 (Mus musculus, UniProt P24547); experiment: Compound was tested for inhibitory activity against Inosine-5'-monophosphate dehydrogenase, the type of inhibition in not competitive
In short: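 Partially purified IMP dehydrogenase; kinetics run at 3 inhibitor concentrations against 6 levels of substrate NAD or IMP (0.25, 0.5, 1, 2, 4 and 6 × Km). Inhibition type judged from these kinetics.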

snake = experiment: Compound was tested for its degradation by venom phosphodiesterase; format: functional
In short: (§2)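 Dinucleotide incubated as substrate at 7.5 mM in 0.03 M Tris-MgCl2, pH 7.6, for 30 min with enzyme: line 1, partially purified TAD-phosphodiesterase from colon-38 carcinoma cells; line 2, snake venom phosphodiesterase. Degradation quantified by HPLC as AMP or TRMP formed, or parent dinucleotide lost, depending on substrate. Expressed relative to TAD hydrolysis set at 100%.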

P388 [14] = experiment: The influence (50 uM) on Guanine nucleotide pools of Natural P388 resistant cell lines measured as conc. of GDP; format: functional, Mus musculus; in short: as §1
P388 [15] = experiment: The influence (50 uM) on Guanine nucleotide pools of Natural P388 sensitive cell lines measured as conc. of GDP; format: functional, Mus musculus; in short: as §1
P388 [16] = experiment: The influence (100 uM) on Guanine nucleotide pools of Natural P388 resistant cell lines measured as conc. of GDP; format: functional, Mus musculus; in short: as §1
P388 [17] = experiment: The influence (50 uM) on Guanine nucleotide pools of Natural P388 resistant cell lines measured as conc. of GTP; format: functional, Mus musculus; in short: as §1
P388 [18] = experiment: The influence (50 uM) on Guanine nucleotide pools of Natural P388 resistant cell lines measured as conc. of GMP; format: functional, Mus musculus; in short: as §1
Mus musculus = organism: Mus musculus; experiment: Compound was tested for its degradation by TAD-phosphodiesterase; format: functional; in short: as §2
P388 [19] = experiment: The cytotoxic concentration against P388 leukemia cell; format: functional; conditions: Mus musculus, read-out: ID50 (the source's name)
P388 [20] = experiment: The influence (100 uM) on Guanine nucleotide pools of Natural P388 resistant cell lines measured as conc. of GTP; format: functional, Mus musculus; in short: as §1
P388 [21] = experiment: The influence (100 uM) on Guanine nucleotide pools of Natural P388 sensitive cell lines measured as conc. of GDP; format: functional, Mus musculus; in short: as §1
P388 [22] = experiment: The influence (100 uM) on Guanine nucleotide pools of Natural P388 sensitive cell lines measured as conc. of GTP; format: functional, Mus musculus; in short: as §1
P388 [23] = experiment: The influence (50 uM) on Guanine nucleotide pools of Natural P388 sensitive cell lines measured as conc. of GTP; format: functional, Mus musculus; in short: as §1
P388 [24] = experiment: The influence (50 uM) on Guanine nucleotide pools of Natural P388 sensitive cell lines measured as conc. of GMP; format: functional, Mus musculus; in short: as §1
P388 [25] = experiment: The influence (100 uM) on Guanine nucleotide pools of Natural P388 sensitive cell lines measured as conc. of GMP; format: functional, Mus musculus; in short: as §1
P388 [26] = experiment: The influence (100 uM) on Guanine nucleotide pools of Natural P388 resistant cell lines measured as conc. of GMP; format: functional, Mus musculus; in short: as §1

Inosine-5'-monophosphate dehydrogenase 2, sequence (P24547 whole entry): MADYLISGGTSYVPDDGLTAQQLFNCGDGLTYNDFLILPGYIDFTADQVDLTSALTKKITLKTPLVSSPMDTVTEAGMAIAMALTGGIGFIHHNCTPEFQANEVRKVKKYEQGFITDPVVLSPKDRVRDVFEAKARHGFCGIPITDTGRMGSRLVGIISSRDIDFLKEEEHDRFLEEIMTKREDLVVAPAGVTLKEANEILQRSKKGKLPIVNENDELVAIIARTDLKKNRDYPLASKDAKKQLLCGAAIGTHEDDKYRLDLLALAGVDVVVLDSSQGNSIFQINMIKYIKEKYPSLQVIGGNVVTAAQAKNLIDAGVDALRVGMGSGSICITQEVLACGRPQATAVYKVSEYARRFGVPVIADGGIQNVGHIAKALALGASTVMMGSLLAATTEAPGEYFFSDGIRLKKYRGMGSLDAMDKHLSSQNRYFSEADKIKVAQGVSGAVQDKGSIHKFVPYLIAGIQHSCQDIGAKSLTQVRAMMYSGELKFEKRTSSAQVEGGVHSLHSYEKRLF

`NC(=O)c1csc([C@@H]2O[C@H](CO)[C@@H](O)[C@H]2O)n1` [TIAZOFURIN] showed a Control (P388 [1]) of 34%, a Control (P388 [2]) of 36% and a Control (P388 [3]) of 41%. For the same molecule, the Control (P388 [4]) was 0%, the Control (P388 [5]) was 111% and the Control (P388 [6]) was 51%. For the same molecule, the Control (P388 [7]) was 98%, the Control (P388 [8]) was 12% and the Control (P388 [9]) was 88%. It also gave a Control (P388 [10]) of 8%, a Control (P388 [11]) of 74% and a Control (P388 [12]) of 52%.
For `NC(=O)c1csc([C@@H]2O[C@H](COP(=O)(O)CP(=O)(O)OC[C@@H]3O[C@H](n4cnc5c(N)ncnc54)[C@@H](O)[C@H]3O)[C@@H](O)[C@H]2O)n1`, the Ki [13] was 0.23 µM, the hydrolysis relative to TAD (snake) was 0% and the Control (P388 [14]) was 24%. For the same molecule, the Control (P388 [15]) was 24%, the Control (P388 [16]) was 34% and the Control (P388 [17]) was 5%. For the same molecule, the Control (P388 [18]) was 3%, the hydrolysis relative to TAD (Mus musculus) was 0% and the IC50 (P388 [19]) was 45 µM. For the same molecule, the Control (P388 [20]) was 8%, the Control (P388 [21]) was 19% and the Control (P388 [22]) was 39%. It also gave a Control (P388 [23]) of 24%, a Control (P388 [24]) of 14% and a Control (P388 [25]) of 6%. It also gave a Control (P388 [26]) of 3%.
With `NC(=O)c1csc([C@@H]2O[C@H](CCP(=O)(O)OP(=O)(O)OC[C@H]3O[C@@H](n4cnc5c(N)ncnc54)[C@H](O)[C@@H]3O)[C@@H](O)[C@H]2O)n1` the Ki [13] was 1.97 µM, the hydrolysis relative to TAD (snake) was 27.2% and the hydrolysis relative to TAD (Mus musculus) was 10.4%. It also gave an IC50 (P388 [19]) of 100 µM.
Molecule `NC(=O)c1csc([C@H]2O[C@@H](COP(=O)(O)OP(=O)(O)OC[C@H]3O[C@@H](n4cnc5c(N)ncnc54)[C@H](O)[C@@H]3O)[C@H](O)[C@@H]2O)n1` has a Ki [13] of 0.24 µM, a hydrolysis relative to TAD (snake) of 100% and a hydrolysis relative to TAD (Mus musculus) of 100%. The IC50 (P388 [19]) was 2.1 µM.
With `NC(=O)c1csc([C@@H]2O[C@H](COP(=O)(O)OP(=O)(O)CC[C@H]3O[C@@H](n4cnc5c(N)ncnc54)[C@H](O)[C@@H]3O)[C@@H](O)[C@H]2O)n1` the hydrolysis relative to TAD (snake) was 37.6%, the hydrolysis relative to TAD (Mus musculus) was 13% and the IC50 (P388 [19]) was 2.8 µM.
